Reference: ChEMBL document CHEMBL1121824, “1-Aryl-3-azabicyclo[3.1.0]hexanes, a new series of nonnarcotic analgesic agents” (1981)

Tests used:
Format in all cases: functional
Rattus norvegicus [1] = experiment: Analgesic activity for inflamed rat-paw reversal of abnormal (three legged) gait expressed as ED50 (po).
How it was run: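 Rats given brewers' yeast in plantar surface of left hind paw; 3 h later gait scored 0 (normal) to 2 (maximal abnormal). Rats scoring 2 dosed orally in 2% starch suspension with 5% PEG 400 and Tween 80; gait rescored at set intervals. ED50 = dose reducing score from 2 to 1 in 50% of rats.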

Rattus norvegicus [2] = experiment: Analgesic activity was measured using inflamed rat paw pressure threshold method expressed as ED50 (sc)
How it was run: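 Paw-pressure threshold in rats, left hind paw injected with 0.1 mL 20% brewers' yeast; threshold recorded 2 h post-yeast. Compound given subcutaneously in normal saline at times set by duration of action. Positive = ≥100% threshold rise; ED50 with 95% confidence limits via Finney linear arc sine transformation.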

Mus musculus = experiment: Analgesic activity was measured using mouse anti-writhing method expressed as ED50 (po)
How it was run: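 Mice in pairs; writhing induced by intraperitoneal phenyl-p-quinone 1 mg/kg. Compound given orally in 2% starch suspension with 5% PEG 400 and a drop of Tween 80.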

Rattus norvegicus [3] = experiment: Analgesic activity was measured using inflamed rat paw pressure threshold method expressed as ED50 (po)
How it was run: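 Modified Randall–Selitto: left hind paw sensitised with 0.1 mL 20% aqueous brewers' yeast, pressure-pain threshold read 2 h after yeast. Oral dosing in 2% starch/5% PEG 400/Tween 80, timed to peak effect. ≥100% threshold elevation positive; ED50 (dose giving this in 50% of rats) with 95% limits by Finney arc sine method.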

Rattus norvegicus [4] = experiment: Analgesic activity was assessed for inflamed rat-paw reversal of abnormal (three legged) gait expressed as ED50 (sc)
How it was run: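 Yeast (brewers') injected into plantar surface of left hind paw; gait scored 0–2 at 3 h. Rats scoring 2 received compound subcutaneously in normal saline; postdrug scores taken at set intervals. ≥50% gait reduction counted positive; ED50 = dose lowering score 2 to 1 in 50% of rats.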

[5] = Rattus norvegicus, po, read-out: ED50
[6] = Mus musculus, po, read-out: ED50

Row | Compound | ED50 (Rattus norvegicus [1]; [5]) [mg/kg] | ED50 (Mus musculus; [6]) [mg/kg] | ED50 (Rattus norvegicus [3]; [5]) [mg/kg] | other results
1 | Cl.Clc1ccc(C23CNCC2C3)cc1Cl (stereo not given) | 141 | – | – | –
2 | CN1CC2CC2(c2cccc(O)c2)C1.Cl (stereo not given) | > 50 | > 50 | – | ED50 (Rattus norvegicus [2]): 25 mg/kg
3 | COc1cccc(C23CC2CN(C)C3)c1.Cl (stereo not given) | > 100 | – | – | –
4 | Cl.FC(F)(F)c1ccc(C23CNCC2C3)cc1 (stereo not given) | 38 | > 100 | 40 | –
5 | CCCCCCN1CC2CC2(c2ccc(C)cc2)C1.Cl (stereo not given) | > 50 | – | – | –
6 | Cl.c1ccc(C23CNCC2C3)cc1 (single isomer, unassigned; (-)) | – | – | – | ED50 (Rattus norvegicus [1]): >200 mg/kg; ED50 (Rattus norvegicus [3]): 43 mg/kg; ED50 (Mus musculus): <50 mg/kg
7 | Cl.Fc1ccc(C23CNCC2C3)cc1 (stereo not given) | > 50 | 34 | 14 | –
8 | Cl.Oc1cccc(C23CNCC2C3)c1 (stereo not given) | – | – | – | ED50 (Rattus norvegicus [2]): > 25 mg/kg; ED50 (Rattus norvegicus [4]): 16 mg/kg
9 | COc1cccc(C23CNCC2C3)c1.Cl (stereo not given) | 177 | – | – | –
10 | CCc1ccc(C23CNCC2C3)cc1.Cl (stereo not given) | 13 | 24 | 25 | –
11 | Cl.c1ccc(C23CNCC2C3)cc1 (stereo in doubt; 2c) | – | < 100 | 71 | ED50 (Rattus norvegicus [1]): 70 mg/kg
12 | Cl.Fc1cccc(C23CNCC2C3)c1 (stereo not given) | > 50 | 21 | 67 | –
13 | Cl.Clc1ccc(C23CNCC2C3)cc1 (stereo in doubt; 2x) | – | – | – | ED50 (Rattus norvegicus [1]): 25 mg/kg; ED50 (Rattus norvegicus [3]): 13 mg/kg; ED50 (Mus musculus): 19 mg/kg
14 | CCCCCCc1ccc(C23CNCC2C3)cc1.Cl (stereo not given) | > 50 | – | – | –
15 | Cl.Clc1ccc(C23CNCC2C3)cc1 (stereo in doubt; 2y (-)) | – | – | – | ED50 (Rattus norvegicus [1]): 150 mg/kg; ED50 (Rattus norvegicus [3]): >50 mg/kg; ED50 (Mus musculus): <100 mg/kg
16 | C=CCN1CC2CC2(c2ccc(C)cc2)C1.Cl (stereo not given) | > 50 | – | – | –
17 | COc1ccc(C23CNCC2C3)cc1Br.Cl (stereo not given) | > 25 | – | – | –
18 | Cl.Clc1ccc(C23CNCC2C3)cc1 (stereo in doubt; 2a) | – | – | – | ED50 (Rattus norvegicus [1]): 31 mg/kg; ED50 (Rattus norvegicus [3]): 21 mg/kg; ED50 (Mus musculus): 21 mg/kg
19 | CC(C)(C)c1ccc(C23CNCC2C3)cc1.Cl (stereo not given) | > 200 | – | – | –
20 | Cl.Oc1ccc(C23CNCC2C3)cc1 (stereo not given) | > 200 | – | – | –

Row | Compound | ED50 (Rattus norvegicus [1]; [5]) [mg/kg] | ED50 (Mus musculus; [6]) [mg/kg] | ED50 (Rattus norvegicus [3]; [5]) [mg/kg] | other results
21 | CCOc1ccc(C23CNCC2C3)cc1.Cl (stereo not given) | 29 | – | – | –
22 | Cc1ccc(C23CNCC2C3)cc1.Cl (single isomer, unassigned; (-)) [BICIFADINE HYDROCHLORIDE] | – | – | – | ED50 (Rattus norvegicus [1]): >200 mg/kg; ED50 (Rattus norvegicus [3]): >25 mg/kg
23 | Cl.Clc1ccccc1C12CNCC1C2 (stereo not given) | > 100 | – | – | –
24 | CC(=O)Oc1ccccc1C(=O)O [ASPIRIN] | 74 | 29 | 150 | –
25 | Cl.Clc1cccc(C23CNCC2C3)c1 (stereo not given) | > 50 | 34 | 50 | –
26 | Cc1ccc(C23CNCC2C3)cc1.Cl (stereo in doubt; 2b) [BICIFADINE HYDROCHLORIDE] | – | 13 | – | ED50 (Rattus norvegicus [1]): 18 mg/kg; ED50 (Rattus norvegicus [4]): 4 mg/kg; ED50 (Rattus norvegicus [3]): 11 mg/kg
27 | COc1ccc(C23CNCC2C3)cc1.Cl (stereo not given) | 24 | 4 | 49 | –
28 | COc1ccc2c3c1O[C@H]1[C@@H](O)C=C[C@H]4[C@@H](C2)N(C)CC[C@@]341.COc1ccc2c3c1O[C@H]1[C@@H](O)C=C[C@H]4[C@@H](C2)N(C)CC[C@@]341.O.O=P(O)(O)O.O=P(O)(O)O [CODEINE PHOSPHATE] | 51 | 9 | 43 | –
29 | Cl.FC(F)(F)c1cc(C23CNCC2C3)ccc1Cl (stereo not given) | 177 | – | – | –
30 | Cl.FC(F)(F)c1cccc(C23CNCC2C3)c1 (stereo not given) | 28 | 29 | 50 | –
31 | Cc1ccc(C23CNCC2C3)cc1.Cl (stereo in doubt; 2v) [BICIFADINE HYDROCHLORIDE] | – | – | – | ED50 (Rattus norvegicus [1]): 17 mg/kg; ED50 (Rattus norvegicus [3]): <25 mg/kg
32 | Brc1ccc(C23CNCC2C3)cc1.Cl (stereo not given) | 141 | – | – | –
33 | Cc1ccccc1C12CNCC1C2.Cl (stereo not given) | > 50 | > 50 | – | –
34 | CN1CC2CC2(c2ccc(Cl)cc2)C1.Cl (stereo not given) | > 50 | < 100 | 60 | –
35 | Cl.c1ccc(C23CNCC2C3)cc1 (single isomer, unassigned; (+)) | – | – | – | ED50 (Rattus norvegicus [1]): 125 mg/kg; ED50 (Rattus norvegicus [3]): 79 mg/kg
36 | Cc1cccc(C23CNCC2C3)c1.Cl (stereo not given) | > 50 | 18 | 25 | –
37 | Cc1ccc(C23CC2CN(C)C3)cc1.Cl (stereo not given) | 20 | 16 | 24 | –
38 | CC(C)c1ccc(C23CNCC2C3)cc1.Cl (stereo not given) | – | 30 | – | ED50 (Rattus norvegicus [2]): > 25 mg/kg; ED50 (Rattus norvegicus [4]): 9 mg/kg
39 | Cc1ccc(C23CC2CN(CC2CC2)C3)cc1.Cl (stereo not given) | > 50 | – | – | –
